From ChEMBL document CHEMBL4602632, “Synthesis and anti-Mycobacterium tuberculosis activity of imide-β-carboline and carbomethoxy-β-carboline derivatives” (Eur J Med Chem, 2020)
Converted amounts (≈) assume the structure as drawn.

What was measured:
[1] = test system: Mycobacterium tuberculosis; assay: Antimycobacterial activity against Mycobacterium tuberculosis H37Rv assessed as reduction in bacterial growth incubated for 7 days by resazurin dye based assay; assay type: functional; details: 168 h
Procedure, shortened: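 REMA broth microdilution: DMSO stocks diluted in 7H9-OADC, standardized inoculum added, final 0.98 to 250 μg/mL; 7 days at 35 °C in normal atmosphere, then 0.01% resazurin and a further 24 h at 35 °C. Read visually. MIC is the lowest concentration preventing the blue-to-pink change. Three independent assays on different days; isoniazid reference, medium, sterility and growth ±2.5% DMSO controls.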

[2] = Selectivity index, ratio of CC50 for African green monkey Vero cells to MIC for Mycobacterium tuberculosis 19; assay type: toxicity
[3] = Selectivity index, ratio of CC50 for African green monkey Vero cells to MIC for Mycobacterium tuberculosis 3614; assay type: toxicity
[4] = Selectivity index, ratio of CC50 for African green monkey Vero cells to MIC for Mycobacterium tuberculosis BRF16; assay type: toxicity
[5] = Cytotoxicity against African green monkey Vero cells assessed as reduction in cell viability incubated for 24 hrs by MTT assay; assay type: cell-based; details: chlorocebus sabaeus
Procedure, shortened: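 VERO (ATCC CCL81) cells grown in DMEM with 10% FBS at 37 °C, 5% CO₂. Seeded at 5 × 10⁴ cells/well for 24 h, then exposed to 1.95–1000 μg/mL in DMEM for 24 h. Washed with PBS, MTT (2 mg/mL in PBS) added for 4 h, dissolved in DMSO, A550 read. CC50 is the highest concentration leaving 50% of cells viable versus control. Three independent assays.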

[6] = Selectivity index, ratio of CC50 for African green monkey Vero cells to MIC for Mycobacterium tuberculosis 71A; assay type: toxicity
[7] = Selectivity index, ratio of CC50 for African green monkey Vero cells to MIC for Mycobacterium tuberculosis BRF45; assay type: toxicity
[8] = Selectivity index, ratio of CC50 for African green monkey Vero cells to MIC for Mycobacterium tuberculosis 73A; assay type: toxicity
[9] = Selectivity index, ratio of CC50 for African green monkey Vero cells to MIC for Mycobacterium tuberculosis H37Rv; assay type: toxicity
Procedure, shortened: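 Selectivity index computed as the CC50 from VERO MTT assay divided by the REMA MIC against H37Rv.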

[10] = Selectivity index, ratio of CC50 for African green monkey Vero cells to MIC for Mycobacterium tuberculosis 91; assay type: toxicity
[11] = Selectivity index, ratio of CC50 for African green monkey Vero cells to MIC for Mycobacterium tuberculosis BRF14; assay type: toxicity
[12] = Selectivity index, ratio of CC50 for African green monkey Vero cells to MIC for Mycobacterium tuberculosis BRF57; assay type: toxicity

COC(=O)c1cc2c([nH]c3ccccc32)c(-c2ccccc2)n1
MIC [1]: > 828 µM

COC(=O)c1cc2c([nH]c3ccccc32)c(-c2ccccc2Cl)n1
MIC [1]: > 744 µM

COC(=O)c1cc2c([nH]c3ccccc32)c(-c2ccc(OC)cc2)n1
MIC [1]: 579 µM (≈ 192 µg/mL)

COC(=O)c1cc2c([nH]c3ccccc32)c(-c2cccc([N+](=O)[O-])c2)n1
MIC [1]: 720 µM (≈ 250 µg/mL)

COC(=O)c1cc2c([nH]c3ccccc32)c(-c2ccc(N(C)C)cc2)n1
selectivity ratio [2]: 13.9 | selectivity ratio [3]: 13.5 | selectivity ratio [4]: 3.48 | CC50 at 24 h [5]: 435 µM | selectivity ratio [6]: < 1.74 | selectivity ratio [7]: 13.9 | selectivity ratio [8]: 13.9 | selectivity ratio [9]: 3.48 | selectivity ratio [10]: 6.96 | MIC [1]: 362 µM (≈ 125 µg/mL) | selectivity ratio [11]: 1.74 | selectivity ratio [12]: 3.48

O=C(NN1C(=O)CCC1=O)c1cc2c([nH]c3ccccc32)c(-c2ccc(F)cc2)n1
selectivity ratio [2]: 4.32 | selectivity ratio [3]: 4.32 | selectivity ratio [4]: 4.32 | CC50 at 24 h [5]: 270 µM | selectivity ratio [6]: 2.16 | selectivity ratio [7]: 8.64 | selectivity ratio [8]: 8.64 | selectivity ratio [9]: 2.16 | selectivity ratio [10]: 2.16 | MIC [1]: 311 µM (≈ 125 µg/mL) | selectivity ratio [11]: 4.32 | selectivity ratio [12]: 2.16

O=C(NN1C(=O)C=CC1=O)c1cc2c([nH]c3ccccc32)c(-c2ccccc2)n1
MIC [1]: 654 µM (≈ 250 µg/mL)

O=C(NN1C(=O)c2ccccc2C1=O)c1cc2c([nH]c3ccccc32)c(-c2ccccc2Cl)n1
MIC [1]: 536 µM (≈ 250 µg/mL)

O=C(NN1C(=O)c2ccccc2C1=O)c1cc2c([nH]c3ccccc32)c(-c2cccc([N+](=O)[O-])c2)n1
selectivity ratio [2]: 5.2 | selectivity ratio [3]: 5.2 | selectivity ratio [4]: 5.2 | CC50 at 24 h [5]: 650 µM | selectivity ratio [6]: < 2.6 | selectivity ratio [7]: 5.2 | selectivity ratio [8]: 5.2 | selectivity ratio [9]: 5.2 | selectivity ratio [10]: < 2.6 | MIC [1]: 262 µM (≈ 125 µg/mL) | selectivity ratio [11]: 2.6 | selectivity ratio [12]: < 2.6

COC(=O)c1cc2c([nH]c3ccccc32)c(-c2ccc(O)c(OC)c2)n1
MIC [1]: 718 µM (≈ 250 µg/mL)

O=C(NN1C(=O)C=CC1=O)c1cc2c([nH]c3ccccc32)c(-c2ccc(F)cc2)n1
MIC [1]: 625 µM (≈ 250 µg/mL)

COc1ccc(-c2nc(C(=O)NN3C(=O)CCC3=O)cc3c2[nH]c2ccccc23)cc1
MIC [1]: > 604 µM

CN(C)c1ccc(-c2nc(C(=O)NN3C(=O)c4ccccc4C3=O)cc3c2[nH]c2ccccc23)cc1
MIC [1]: > 526 µM

O=C(NN1C(=O)c2ccccc2C1=O)c1cc2c([nH]c3ccccc32)c(-c2ccccc2)n1
selectivity ratio [2]: 14.4 | selectivity ratio [3]: 14.4 | selectivity ratio [4]: 7.2 | CC50 at 24 h [5]: 900 µM | selectivity ratio [6]: 7.2 | selectivity ratio [7]: 14.4 | selectivity ratio [8]: 14.4 | selectivity ratio [9]: 7.2 | selectivity ratio [10]: 7.2 | MIC [1]: 289 µM (≈ 125 µg/mL) | selectivity ratio [11]: 7.2 | selectivity ratio [12]: 7.2

O=C(NN1C(=O)c2ccccc2C1=O)c1cc2c([nH]c3ccccc32)c(-c2ccc(F)cc2)n1
selectivity ratio [2]: 12.2 | selectivity ratio [3]: 12.2 | CC50 at 24 h [5]: 762 µM | selectivity ratio [6]: 6.1 | selectivity ratio [7]: 12.2 | selectivity ratio [8]: 12.2 | selectivity ratio [9]: 6.1 | selectivity ratio [10]: 6.1 | MIC [1]: 278 µM (≈ 125 µg/mL) | selectivity ratio [11]: 12.2 | selectivity ratio [12]: 6.1

COc1ccc(-c2nc(C(=O)NN3C(=O)c4ccccc4C3=O)cc3c2[nH]c2ccccc23)cc1
MIC [1]: > 541 µM

COc1cc(-c2nc(C(=O)NN3C(=O)c4ccccc4C3=O)cc3c2[nH]c2ccccc23)ccc1O
MIC [1]: 523 µM (≈ 250 µg/mL)

O=C(NN1C(=O)CCC1=O)c1cc2c([nH]c3ccccc32)c(-c2cccc([N+](=O)[O-])c2)n1
MIC [1]: > 583 µM

COC(=O)c1cc2c([nH]c3ccccc32)c(-c2ccc(F)cc2)n1
MIC [1]: > 781 µM

NNC(=O)c1ccncc1 [ISONIAZID]
MIC [1]: 0.06 µM (≈ 0.00823 µg/mL)
